{"data": "Experimental data from different studies", "target": "Phosphorylase b kinase gamma catalytic chain, liver/testis isoform (PHKG2, Homo sapiens, UniProt P15735)", "One construct used (P15735 1-406)": "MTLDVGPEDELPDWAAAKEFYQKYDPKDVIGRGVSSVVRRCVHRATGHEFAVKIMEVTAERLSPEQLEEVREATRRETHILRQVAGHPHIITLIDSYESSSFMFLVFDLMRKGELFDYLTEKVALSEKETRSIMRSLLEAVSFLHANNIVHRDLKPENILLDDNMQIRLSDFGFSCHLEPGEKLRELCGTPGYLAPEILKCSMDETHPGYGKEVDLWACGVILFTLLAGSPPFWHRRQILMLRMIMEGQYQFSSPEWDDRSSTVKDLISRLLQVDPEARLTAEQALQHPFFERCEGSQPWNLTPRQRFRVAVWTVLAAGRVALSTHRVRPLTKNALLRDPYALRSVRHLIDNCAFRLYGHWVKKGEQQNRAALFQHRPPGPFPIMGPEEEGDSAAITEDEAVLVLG", "note": "Compare with care: the assays were run in different laboratories."}
{"Compound": "CCN1CCN(Cc2ccc(NC(=O)c3ccc(C)c(Oc4ccnc5[nH]ccc45)c3)cc2C(F)(F)F)CC1", "test": "target engagement in cells, inhibitor, chemoproteomics", "test system": "Huh-7", "setting": "10 µM", "measurement": "inhibition", "value": "-12.3%"}
{"Compound": "Cc1cc(NC(=O)c2cccc3cc(-c4cccc5[nH]nc(N)c45)ccc23)ccc1F", "test": "enzyme activity, inhibitor", "setting": "0.1 µM", "measurement": "activity vs control", "value": "87%"}
{"Compound": "CCN(CC)c1ccc(C2=NNC(=O)CC2C)cc1[N+](=O)[O-] (stereo not drawn)", "test": "enzyme activity, inhibitor", "setting": "10 µM", "measurement": "remaining activity", "value": "107%"}
{"Compound": "Cn1nc(C(F)(F)F)cc1-c1cnc(N2CCc3cc(S(=O)(=O)Nc4c(F)cc(Cl)cc4F)cc(N4CCCC4=O)c32)nc1", "test": "cell-free assay, competition with immobilised ligand", "setting": "1 µM", "measurement": "remaining binding", "value": "96%"}
{"Compound": "CCCCNc1ncc2c(-c3ccc(F)cc3)nn(C[C@H]3CC[C@H](N)CC3)c2n1", "test": "target engagement in cells, inhibitor, chemoproteomics", "setting": "20 mM", "measurement": "inhibition", "value": "-3.3%"}
{"Compound": "CCCCN(CCCC)C(=O)CN1C[C@H](c2cc(OC)c3c(c2)OCO3)[C@@H](C(=O)O)[C@@H]1CC(C)(C)CCC", "test": "cell-free assay, competition with immobilised ligand", "setting": "1 µM", "measurement": "remaining binding", "value": "100%"}
{"Compound": "Cc1ccc(Nc2nccc(N(C)c3ccc4c(C)n(C)nc4c3)n2)cc1S(N)(=O)=O", "test": "enzyme activity, inhibitor", "setting": "10 µM", "measurement": "inhibition", "value": "-2%"}
{"Compound": "Cc1ccc(C(=O)NCc2ccsc2)cc1C#Cc1cn(C(C)C)c2ncnc(N)c12", "test": "enzyme activity, inhibitor", "setting": "1 µM", "measurement": "activity vs control", "value": "110%"}
{"Compound": "CCC(=O)N[C@H]1CC[C@@H](C(=O)N(C)c2ccc(-c3nc4ccccc4o3)cc2)C1", "test": "cell-free assay, competition with immobilised ligand", "setting": "1 µM", "measurement": "remaining binding", "value": "100%"}
{"Compound": "O=C1NC(=O)c2cc(Nc3ccc(F)cc3)c(Nc3ccc(F)cc3)cc21", "test": "cell-free assay", "setting": "0.5 µM", "measurement": "remaining signal", "value": "97.1%"}
{"Compound": "O=C(Nc1cnn(-c2csc(C(=O)NC3COC3)c2)c1)Nc1c(F)cccc1Cl", "test": "enzyme activity, inhibitor", "setting": "5 µM", "measurement": "remaining activity", "value": "131%"}
{"Compound": "COc1cc(Cl)c(C(=O)N[C@@H](CN[C@H]2CC[C@@H](N)CC2)Cc2ccc(C#N)cc2)cc1-c1ccc(CN[C@H](C)c2ccc(C)cc2)o1", "test": "enzyme activity, inhibitor", "setting": "1 µM", "measurement": "remaining activity", "value": "103%"}
{"Compound": "COc1cc2ncnc(Nc3ccc(Oc4ccccc4)cc3C)c2cc1OC", "test": "enzyme activity, inhibitor", "setting": "1 µM", "measurement": "inhibition", "value": "0%"}
{"Compound": "Nc1nc(Nc2ccc(S(N)(=O)=O)cc2)nn1C(=O)c1c(F)cccc1F", "test": "cell-free assay", "setting": "0.5 µM", "measurement": "remaining signal", "value": "102%"}
{"Compound": "O=C(Nc1cccnn1)N1CCC(=Cc2cccc(Oc3ccc(C(F)(F)F)cn3)c2)CC1", "test": "cell-free assay, competition with immobilised ligand", "setting": "1 µM", "measurement": "remaining binding", "value": "88%"}
{"Compound": "CC(C)(O)[C@H]1CC[C@H](Nc2ccc3ncc(-c4cccc(C(F)(F)F)c4)n3n2)CC1", "test": "enzyme activity, inhibitor", "setting": "1 µM", "measurement": "remaining activity", "value": "99.4%"}
{"Compound": "Clc1ccc(Nc2nnc(Cc3ccncc3)c3ccccc23)cc1", "test": "cell-free assay", "setting": "0.5 µM", "measurement": "remaining signal", "value": "91.8%"}
{"Compound": "CC(=O)N1CCC(c2ccc(C(=O)NC(=N)N)cc2C(F)(F)F)CC1", "test": "cell-free assay, competition with immobilised ligand", "setting": "1 µM", "measurement": "remaining binding", "value": "100%"}
